Data taken from ChEMBL document CHEMBL1149388, “Synthesis and structure-activity relationships of 3-[(2-methyl-1,3-thiazol-4-yl)ethynyl]pyridine analogues as potent, noncompetitive metabotropic glutamate receptor subtype 5 antagonists; search for cocaine medications” (J Med Chem, 2006).
Active and inactive are the calls of the source. The calls are words filed in the database; no cut-off is given here.

Target: Metabotropic glutamate receptor 5 (Homo sapiens, UniProt P41594)
Test: Displacement of [3H]MPEP from cloned human mGluR5 transfected in HEK293-T cells
Type: cell-based
Summary of the method: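 HEK293-T cells transiently transfected with cloned mGluR5 cDNA. Binding used 3.0 nM [3H]-MPEP with varying unlabeled ligand in 50 mM Tris-Cl, 0.9% NaCl, pH 7.4, incubated 90 min at 20 °C. Membranes were harvested on PEI-pretreated GF/C filters and counted by scintillation to obtain Ki.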

Chain of Metabotropic glutamate receptor 5 (Homo sapiens, UniProt P41594) (P41594 whole entry): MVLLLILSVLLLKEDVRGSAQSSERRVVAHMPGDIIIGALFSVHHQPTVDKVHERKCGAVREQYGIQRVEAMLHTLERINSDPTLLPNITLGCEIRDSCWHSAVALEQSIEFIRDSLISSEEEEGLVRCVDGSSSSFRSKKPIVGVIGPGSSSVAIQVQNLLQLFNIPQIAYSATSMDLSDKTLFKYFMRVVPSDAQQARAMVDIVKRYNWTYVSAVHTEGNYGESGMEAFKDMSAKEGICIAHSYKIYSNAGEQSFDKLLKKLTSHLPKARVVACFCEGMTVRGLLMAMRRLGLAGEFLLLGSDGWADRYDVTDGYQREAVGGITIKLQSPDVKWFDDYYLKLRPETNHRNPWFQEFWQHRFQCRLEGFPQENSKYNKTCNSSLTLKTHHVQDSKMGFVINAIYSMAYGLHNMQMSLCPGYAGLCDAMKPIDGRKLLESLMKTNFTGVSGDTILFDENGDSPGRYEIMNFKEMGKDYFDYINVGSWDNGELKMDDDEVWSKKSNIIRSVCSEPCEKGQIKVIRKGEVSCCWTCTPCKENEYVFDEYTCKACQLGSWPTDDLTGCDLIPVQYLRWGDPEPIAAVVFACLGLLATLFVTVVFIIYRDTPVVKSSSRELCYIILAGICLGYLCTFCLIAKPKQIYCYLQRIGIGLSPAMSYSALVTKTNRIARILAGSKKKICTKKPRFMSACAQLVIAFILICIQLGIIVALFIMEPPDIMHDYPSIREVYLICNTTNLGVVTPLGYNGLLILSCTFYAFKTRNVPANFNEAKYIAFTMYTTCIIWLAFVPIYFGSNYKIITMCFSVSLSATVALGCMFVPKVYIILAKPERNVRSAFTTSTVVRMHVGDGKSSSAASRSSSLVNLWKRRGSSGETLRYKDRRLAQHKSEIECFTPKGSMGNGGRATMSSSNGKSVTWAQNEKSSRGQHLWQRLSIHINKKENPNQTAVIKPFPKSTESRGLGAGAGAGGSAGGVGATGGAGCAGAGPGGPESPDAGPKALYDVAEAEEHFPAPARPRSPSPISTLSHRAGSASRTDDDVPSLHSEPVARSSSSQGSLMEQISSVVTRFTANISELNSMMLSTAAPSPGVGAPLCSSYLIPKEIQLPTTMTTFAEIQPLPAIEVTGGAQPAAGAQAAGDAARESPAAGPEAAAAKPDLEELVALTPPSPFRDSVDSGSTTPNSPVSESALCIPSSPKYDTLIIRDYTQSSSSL

Ki	SMILES
0.37 nM	Cc1nc(C#Cc2cccc(C#N)c2)cs1
1 nM	C=Cc1cncc(C#Cc2csc(C)n2)c1

Target: Metabotropic glutamate receptor 5 (Rattus norvegicus, UniProt P31424)
Test: Displacement of [3H]MPEP from mGluR5 in rat brain membranes
Type: cell membranes

Chain of Metabotropic glutamate receptor 5 (Rattus norvegicus, UniProt P31424) (P31424 whole entry): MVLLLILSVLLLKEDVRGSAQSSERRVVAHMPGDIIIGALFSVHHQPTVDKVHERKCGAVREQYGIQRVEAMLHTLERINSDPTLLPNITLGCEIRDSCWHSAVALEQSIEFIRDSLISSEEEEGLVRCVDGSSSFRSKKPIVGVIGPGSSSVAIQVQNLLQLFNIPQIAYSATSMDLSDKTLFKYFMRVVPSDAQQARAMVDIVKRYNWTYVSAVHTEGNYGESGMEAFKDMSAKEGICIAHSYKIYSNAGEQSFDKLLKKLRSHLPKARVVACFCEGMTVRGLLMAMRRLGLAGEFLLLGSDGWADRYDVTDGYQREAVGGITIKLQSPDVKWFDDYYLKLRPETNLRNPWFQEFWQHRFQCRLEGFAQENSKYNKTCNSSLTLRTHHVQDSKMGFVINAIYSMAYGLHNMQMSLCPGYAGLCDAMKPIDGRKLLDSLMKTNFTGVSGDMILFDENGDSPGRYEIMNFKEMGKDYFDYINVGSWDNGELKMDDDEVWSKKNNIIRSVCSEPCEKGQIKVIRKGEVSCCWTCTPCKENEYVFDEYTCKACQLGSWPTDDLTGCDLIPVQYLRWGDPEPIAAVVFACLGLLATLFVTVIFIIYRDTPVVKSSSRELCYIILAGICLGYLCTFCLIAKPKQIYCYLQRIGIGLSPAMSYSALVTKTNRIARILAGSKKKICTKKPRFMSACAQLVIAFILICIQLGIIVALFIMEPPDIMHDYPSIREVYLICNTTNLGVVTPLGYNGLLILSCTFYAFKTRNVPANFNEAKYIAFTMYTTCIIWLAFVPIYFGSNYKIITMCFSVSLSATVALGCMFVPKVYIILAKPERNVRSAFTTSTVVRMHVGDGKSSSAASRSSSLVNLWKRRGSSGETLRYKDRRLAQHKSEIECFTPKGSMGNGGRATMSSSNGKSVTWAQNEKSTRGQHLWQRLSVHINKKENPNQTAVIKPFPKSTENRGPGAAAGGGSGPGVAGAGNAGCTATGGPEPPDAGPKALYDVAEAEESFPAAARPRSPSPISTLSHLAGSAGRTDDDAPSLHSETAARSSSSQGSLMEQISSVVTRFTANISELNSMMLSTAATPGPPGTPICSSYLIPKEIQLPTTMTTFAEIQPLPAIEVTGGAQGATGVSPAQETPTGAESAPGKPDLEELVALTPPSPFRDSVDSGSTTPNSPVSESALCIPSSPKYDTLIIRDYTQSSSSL

Ki	SMILES
0.25 nM	Cc1nc(C#Cc2cccc(C#N)c2)cs1
0.71 nM	C=Cc1cncc(C#Cc2csc(C)n2)c1

Organism: Rattus norvegicus
Test: Ability to prevent reinstatement of cocaine-seeking behavior by environmental stimuli associated with cocaine availability in Wistar rat
Type: functional, organism-based
Summary of the method: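 Adult male Wistar rats with jugular catheters trained to self-administer cocaine (0.25 mg/kg/infusion) under FR4 in daily 2 h sessions. Extinction continued until active-lever responding fell below 20% of baseline for 3 consecutive days. Cue-induced reinstatement was then tested 30 min after i.p. pretreatment with 5 or 10 mg/kg or vehicle (5% emulphor in saline). Active-lever responses were analysed by one-way ANOVA with Tukey tests.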

SMILES	Activity
Cc1nc(C#Cc2cccnc2)cs1	Active

Target: Metabotropic glutamate receptor 5 (Rattus norvegicus) (UniProt P31424)
Test: Activity in agonist-induced phosphoinositide hydrolysis in CHO cells expressing mGluR5a

Chain of Metabotropic glutamate receptor 5 (Rattus norvegicus) (P31424 whole entry, looked up): as the sequence (P31424 whole entry) above

SMILES	IC50
Fc1cccc(C#Cc2csc(Br)n2)c1	526 nM
C#Cc1nc(C#Cc2cccc(F)c2)cs1	2920 nM
CCc1sc(C)nc1C#Cc1cccnc1	1240 nM
O=C(Nc1nc(C#Cc2cccnc2)cs1)Nc1ccc(F)cc1F	> 10000 nM
Cc1nc(C#Cc2cc(F)cc(F)c2)cs1	25.3 nM
Cc1nc(C#Cc2cccnc2OS(C)(=O)=O)cs1	> 10000 nM
OCC#Cc1nc(C#Cc2cccc(F)c2)cs1	> 10000 nM
Cc1nc(C#Cc2cccnc2)c(C)s1	698 nM
Cc1nc(C#Cc2cccc(OC(F)(F)F)c2)cs1	266 nM
Cc1nc(C#Cc2cccnc2)c(-c2ccccc2)s1	> 10000 nM
Cc1nc(C#Cc2cccnc2)co1	> 10000 nM
COc1ncccc1C#Cc1csc(C)n1	228 nM
COc1ccccc1C#Cc1csc(C)n1	36.3 nM
Cc1nc(C#Cc2ccccc2F)cs1	140 nM
Cc1nc(C#Cc2cccs2)cs1	475 nM
Cc1nc(/C=C/c2cccnc2)cs1	3090 nM

SMILES	IC50
Cc1nc(C(=O)Nc2cccnc2)cs1	> 10000 nM
Cc1nc(C#Cc2cccc(C(N)=O)c2)cs1	1000 nM
C(#Cc1csc(NCc2ccccc2)n1)c1cccnc1	> 10000 nM
Cc1nc(C(=O)Nc2cccc(F)c2)cs1	> 10000 nM
Nc1nc(C#Cc2cccc(F)c2)cs1	78.6 nM
Cc1nc(C#Cc2cncc(C#CCO)c2)cs1	68.6 nM
CC(=O)Nc1cccc(C#Cc2csc(C)n2)c1	2020 nM
CC(=O)Nc1nc(C#Cc2cccnc2)cs1	1920 nM
Nc1nc(C#Cc2cccnc2)cs1	789 nM
Fc1cccc(C#Cc2csc(-c3cc(F)cc(F)c3)n2)c1	> 10000 nM
Cc1nc(C#Cc2cccc(F)c2)co1	> 10000 nM
Cc1nc(C#Cc2cccc(C(F)(F)F)c2)cs1	413 nM
COc1ccc(-c2cncc(C#Cc3csc(C)n3)c2)cc1	225 nM
COC(=O)Nc1nc(C#Cc2cccnc2)cs1	> 10000 nM
Cc1nc(C#Cc2cncc(-c3ccc(F)cc3)c2)cs1	162 nM

The next lines start with the values.

IC50	SMILES
> 10000 nM	Cc1nc(C#Cc2ccc(Cl)nc2)cs1
2340 nM	Cc1nc(C#Cc2ccc(OS(C)(=O)=O)nc2)cs1
654 nM	Cc1nc(C#Cc2cccc(O)c2)cs1
0.94 nM	Cc1nc(C#Cc2cccc(C#N)c2)cs1
> 10000 nM	Cc1nc(C#Cc2ccc3[nH]ccc3c2)cs1
2.01 nM	C=Cc1cncc(C#Cc2csc(C)n2)c1
10.2 nM	Cc1nc(C#Cc2ccc(-c3ccc(F)cc3)nc2)cs1
> 10000 nM	Cc1nc(C#Cc2cnc3ccccc3c2)cs1
> 10000 nM	C=Cc1ccc(C#Cc2csc(C)n2)cn1
946 nM	Cc1nc(C#Cc2cncnc2)cs1
1090 nM	Cc1nc(C#Cc2ccc(F)cn2)cs1
45.5 nM	Cc1nc(C#Cc2cccnc2Cl)cs1
1830 nM	Cc1nc(C#Cc2cnccn2)cs1
60 nM	Cc1nc(C#Cc2cncc(Br)c2)cs1
2950 nM	C#Cc1ccc(C#Cc2csc(C)n2)cn1
337 nM	Cc1nc(C#Cc2ccsc2)cs1
2970 nM	Cc1nc(C#Cc2ccc(F)cc2)cs1
129 nM	Cc1nc(C#Cc2cccc(Cl)c2)cs1
23 nM	Cc1nc(C#Cc2cccc(F)c2)cs1
192 nM	C#Cc1ncccc1C#Cc1csc(C)n1
426 nM	COc1ccc(C#Cc2csc(C)n2)cn1
49 nM	COc1cccc(C#Cc2csc(C)n2)c1
19.2 nM	C#Cc1cncc(C#Cc2csc(C)n2)c1
> 10000 nM	Cc1nc(C#Cc2ccc3nccnc3c2)cs1
833 nM	Cc1nc(C#Cc2ccc(F)nc2)cs1
